Screening results (PubChem)
PHOSPHO1 inh – PHOSPHO1 (human) inhibition; Q8TCT1; recombinant PHOSPHO1, absorbance phosphatase assay; inhibition, % at 13.3 µM; actives 1.1% (n = 290,000); in the data active means inhibition above about 60%
Target sequence (Q8TCT1 whole entry, looked up): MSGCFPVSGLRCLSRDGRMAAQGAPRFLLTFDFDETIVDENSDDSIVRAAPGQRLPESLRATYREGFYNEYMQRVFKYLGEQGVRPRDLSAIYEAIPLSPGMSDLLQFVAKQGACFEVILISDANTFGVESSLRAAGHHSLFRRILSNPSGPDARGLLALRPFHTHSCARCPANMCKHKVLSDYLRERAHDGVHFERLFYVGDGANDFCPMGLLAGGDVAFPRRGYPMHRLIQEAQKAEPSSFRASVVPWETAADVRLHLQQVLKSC
RGS4 act – potentiators or activators of RGS4; HEK293 M3R/inducible RGS4, carbachol calcium flux Fluo4; stronger effect = lower value; B-score at 10 µM; actives 0.92% (n = 310,000);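 active means B-score of the integrated calcium signal more than 4 SD below the library mean, with starting fluorescence not abnormally high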;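 further: negative B-score means reduced calcium response which marks RGS4 activation or potentiation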
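Also added: carbachol at ECmax as muscarinic agonist stimulus; Assay system: HEK293 cells with stable M3R and inducible RGS4; Timing: overnight RGS4 induction, 30 min dye load 37 °C, 20 min compound RT; Measured by: Fluo4-AM (2 µM) calcium-flux fluorescence, kinetic read.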
MrgX1 agonist – human MrgX1 receptor agonism, primary screen; MrgX1-HEK293 cells, Fluo-4 calcium fluorescence, agonist mode; stronger effect = higher value; B-score at 10 µM; actives 0.44% (n = 310,000); Q96LB2; AID 588627;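 active means calcium response B-score plate-corrected fluorescence ratio at least 3 library SD, with starting fluorescence B-score inside 5 SD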
Target sequence (Q96LB2 whole entry, looked up): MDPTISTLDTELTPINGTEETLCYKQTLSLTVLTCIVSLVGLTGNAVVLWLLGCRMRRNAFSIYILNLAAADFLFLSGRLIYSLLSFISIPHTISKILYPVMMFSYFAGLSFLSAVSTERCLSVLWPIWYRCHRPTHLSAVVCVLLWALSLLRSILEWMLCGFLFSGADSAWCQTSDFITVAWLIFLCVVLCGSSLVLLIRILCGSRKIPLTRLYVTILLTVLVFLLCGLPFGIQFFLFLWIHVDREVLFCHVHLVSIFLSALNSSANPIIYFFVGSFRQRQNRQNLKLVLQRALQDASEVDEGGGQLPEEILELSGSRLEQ
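Test system: HEK293 cells stably expressing human MrgX1 receptor; amount: 15,000 cells per well; doses: compound delivered in addition one of three; times: overnight plating before 1 h dye loading; detection: Fluo-4 NW calcium-flux fluorescence, kinetic read; read-out basis: B-scored fluorescence response ratio; controls: positive and negative controls per plate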
MrgX1 allo act – human MrgX1 positive allosteric modulation, primary screen | B-score at 10 µM | AID 588675 | actives 0.63% (n = 310,000) | MrgX1-HEK293, Fluo-4 calcium flux, FDSS; stronger effect = higher value | Q96LB2;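 active means plate-corrected calcium response at least 3 library SD above typical, normal starting fluorescence, not activating the receptor alone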;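 further: compound read alongside a low EC10 to EC30 dose of BAM8-22 agonist; peak minus trough fluorescence over baseline measured at the second addition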
MrgX1 antagonist – antagonists of human MrgX1 receptor; Q96LB2; MRGX1-HEK293 calcium flux, Fluo-4, BAM8-22 antagonism; stronger effect = lower value; B-score at 10 µM; actives 1.3% (n = 310,000); AID 588676;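 active means calcium-response B-score plate-corrected more than 3 library SD below zero, starting fluorescence within 5 deviations, no agonist response on first addition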;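 further: peak minus trough fluorescence over baseline after final BAM8-22 challenge near maximal dose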
RGS4 block – human RGS4 inhibition; HEK293 M3R/RGS4 inducible, Fluo-4 calcium flux; stronger effect = higher value; triggered by carbachol at its EC20; B-score at 10 µM; actives 0.45% (n = 310,000);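 active means B-score, a plate-corrected calcium signal, over three deviations above library mean, with baseline fluorescence within five deviations of library mean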;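 further: RGS4 expression induced by doxycycline in cells with stable M3 receptor; B-score is computed from the integrated fluorescence ratio over baseline after carbachol; higher B-score means a larger calcium signal and so more RGS4 inhibition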
* = called active by the depositor; i = inactive; . = not tested or not shown. Rows were chosen to be rich in hits. Some 4.5% of all compounds tested hit in one or more screens of this group.

SMILES | PHOSPHO1 inh | RGS4 act | MrgX1 agonist | MrgX1 allo act | MrgX1 antagonist | RGS4 block
CCn1c(SCc2cc(=O)[nH]c3ccccc23)nnc1C1CC1 | -12 | i | i | i | i | i
CSCCC(NS(=O)(=O)c1ccc2c(c1)c(=O)n(C)c(=O)n2C)C(=O)NC1CCN(Cc2ccccc2)CC1 (stereo not drawn) | -16 | i | i | i | i | i
CC(C)CC(c1nnnn1Cc1ccc2c(c1)OCO2)N1CCC(C(N)=O)CC1 (stereo not drawn) | 45 | i | i | i | i | i
CCc1occc(=O)c1Oc1cc(NN2CCCCC2)c([N+](=O)[O-])cc1[N+](=O)[O-] | -19 | -8.2* | i | i | i | i
CC1(CO)COC(c2ccccc2)=N1 (stereo not drawn) | 0 | i | i | i | i | i
COc1c(C)cc(Br)cc1C(=O)Nc1ccc(Cc2ccncc2)cc1 | 8 | i | i | i | i | i
COc1ccc(OC)c(CCNC(=O)CCc2nnc3ccc(N4CCCC4)nn23)c1 | 38 | i | i | i | i | i
Cn1c(=O)[nH]c(=O)c2c1nc(SCC(=O)O)n2CCc1ccccc1 | 91* | i | i | i | i | i
COc1ccc(/C=N/NC(=O)c2cc(C34CC5CC(CC(C5)C3)C4)[nH]n2)cc1OC | -7 | i | i | i | i | i
O=C(CS(=O)(=O)c1ccccc1)c1cc2cc(F)ccc2oc1=O | 28 | i | 61* | i | i | i
COc1ccc(OC)c(-n2c(-c3cc(-c4ccc(F)cc4)n[nH]3)n[nH]c2=S)c1 | 91* | i | i | i | i | i
CSc1nc(N2CCOCC2)c2c(c1C#N)CC(C(C)C)OC2 (stereo not drawn) | 44 | i | i | i | i | i
COC(=O)c1csc2c(C(F)(F)F)cc(N3CCN(C(=O)Nc4ccccc4)CC3)nc12 | 13 | i | i | i | i | i
COc1cc(CNC(C)(C)CO)ccc1OCC(=O)NC(C)(C)C | 2 | i | i | i | i | i
CN1/C(=C\C=Nc2ccc3ccccc3c2)C(C)(C)c2ccccc21 | 12 | . | 83* | i | i | .
CCCOc1ccc(C(=O)NNC(=S)NC(=O)c2cc(-c3ccc(Cl)cc3)nc3ccccc23)cc1 | -19 | -9* | i | i | i | i
COc1cc(CNC(C)(C)C)cc(Br)c1OCc1cccs1 | 6 | i | i | i | -6.1* | i
CC(=O)Nc1ccc(NC(=O)c2ccccc2C)cc1 | -9 | i | i | i | i | i
O=C(CNc1ccc(Cl)cc1)c1ccc(Br)cc1 | 11 | i | i | i | i | i
N=c1n(Cc2ccccc2)c2ccccc2n1CC(O)COc1ccc(Cl)cc1Cl (stereo not drawn) | -15 | -9* | . | . | . | i
COC(=O)Nc1sc2c(c1C(=O)NC1CC1)CCCCCC2 | 88* | i | i | i | i | i
COC(=O)c1ccc(CSc2nc3ccc(C)cc3[nH]2)o1 | 76* | i | i | i | i | i
O=C(NCc1csc2ccccc12)Nc1cc(Cl)cc(Cl)c1 | 13 | i | i | i | -4.6* | i
CCCNC(=O)OC[C@H]1O[C@H](CCO/N=C(\C)CCN2CCc3nc(-c4ccccc4)c(-c4ccccc4)cc3C2)C=C[C@@H]1Oc1ccc(OC)cc1 | 4 | -8.1* | i | i | i | i
CCC(=O)N1CCN(c2ccnc3cc(Cl)ccc23)CC1 | 33 | i | i | i | i | i
SMILES | PHOSPHO1 inh | RGS4 act | MrgX1 agonist | MrgX1 allo act | MrgX1 antagonist | RGS4 block
Cc1ccccc1CN1CCN(C(=O)CC(C)C)CC1 | 8 | i | i | i | i | i
CC(=O)C1=C(C)NC(SCC(=O)c2ccc(Cl)cc2Cl)=C(C#N)C1c1ccco1 (stereo not drawn) | 74* | i | i | i | i | i
Cc1cc(C)c(C(N)=O)c(Nc2cccc(Cl)c2)n1 | 2 | i | i | i | i | i
Cc1cc(C(=O)CSc2nnc(Nc3ccccc3F)s2)c(C)n1CC1CCCO1 (stereo not drawn) | 94* | i | . | . | . | i
COc1ccc(/C=N/NC(=O)c2nnn(-c3nonc3N)c2-c2cccs2)cc1OC | 44 | i | i | i | i | i
O=C(CN1C(=O)NC(c2ccccc2)(c2ccccc2)C1=O)c1c[nH]c2ccccc12 | 22 | i | i | i | i | i
Cn1c(SCC(=O)c2ccc3c(c2)OCCO3)nnc1C(F)(F)F | 12 | i | i | i | i | i
COc1ccc(C(=O)c2c(C(F)(F)F)oc3c2C(=O)c2ccccc2C3=O)cc1 | 97* | i | i | i | i | i
Cc1ccc(/C=C/C(=O)c2ccc([N+](=O)[O-])o2)cc1 | . | i | i | i | i | 9.8*
Cc1ccc(/C=N/Nc2cccc3cccnc23)c(O)c1 | 98* | i | i | i | i | i
COC(=O)Cc1ccc(NC(=O)c2ccc(Br)o2)cc1 | 4 | i | i | i | i | i
COc1ccc(N(CC(=O)NCc2ccccc2OC)S(=O)(=O)c2ccccc2[N+](=O)[O-])c(OC)c1 | -9 | i | i | i | i | i
Cc1c(N2C(=O)c3ccc4c5c(ccc(c35)C2=O)CC4)c(=O)n(-c2ccccc2)n1C | 78* | i | i | i | i | i
O=C(NC(=S)Nc1ccccc1N1CCCCC1)c1ccc(F)cc1Cl | -4 | -7* | i | i | i | i
CC(C)CC1Nc2ncnc(N3CCN(c4ccccc4)CC3)c2N(Cc2ccc(Br)cc2)C1=O (stereo not drawn) | . | i | i | i | i | i
NC(=O)c1ccc[n+]([C@H]2O[C@@H](COP(=O)([O-])OP(=O)(O)OC[C@H]3O[C@@H](n4cnc5c(N)ncnc54)[C@H](O)[C@@H]3O)[C@H](O)[C@@H]2O)c1 | . | . | 34* | i | i | .
Cc1cc(O)c(C(=O)/C=C/c2ccc(Cl)cc2)c(=O)o1 | 11 | i | i | i | i | i
CCc1ccc(CNC(=O)Cc2ccc(NC(=O)C3=C(C)OCCS3)cc2)cc1 | 65* | i | i | i | i | i
CC(=O)c1ccc(OCc2cccc(C(F)(F)F)c2)cc1O | -24 | i | i | i | i | i
O=C(NCCOc1ccccc1)C1CCC(=O)N(CCc2ccc(Cl)cc2)C1 (stereo not drawn) | 37 | i | i | i | i | i
Cc1ccc(C2(c3ccc(C)cc3)CC2C(=O)Nc2ccc([N+](=O)[O-])cc2O)cc1 (stereo not drawn) | 30 | i | i | i | -4.5* | i
FC(F)Sc1ccc(NC(=S)NC2CCCCC2)cc1 | 5 | i | i | i | i | i
